# TAAR1 agonist – human TAAR1 agonism; CHO RD-HGA16 TAAR1, Fluo-8 calcium fluorescence; vehicle wells 0%, saturating PEA agonist 100%; activation, % at 3 µM; 0.99% of 360,000 active; AID 624467;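 active means activation above the mean activation of all test compounds in the run plus 3 SD, cut at about 38% in these data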
#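 Test system: RD-HGA16 (CHO) cells co-expressing Gα16 and hTAAR1 / Benchmarks: DMSO vehicle as 0%, PEA at EC100 as 100% / Repeats: no replicates (n 1) / Measure: % activation from peak over basal fluorescence ratio, DMSO-to-PEA scaled / Timing: 17-24 h plating, Fluo-8 75 min 37 °C, 30 min RT / Technique: kinetic Fluo-8 calcium fluorescence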
# CHRM1 antagonist – blocks human M1 muscarinic receptor. CHO-K1 hM1, Fluo-8 calcium fluorescence, ACh EC80 antagonist. inhibition, % at 3 µM. 1.3% of 360,000 active. AID 588852;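 active means percent inhibition above its own plate's cutoff, namely the mean of that plate's compound wells plus 3 SD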;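 further: peak over basal fluorescence ratio during 140 s after agonist addition; 0% = ACh EC80 plus DMSO and 100% = DMSO alone without agonist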
# Target sequence (P11229 whole entry, looked up): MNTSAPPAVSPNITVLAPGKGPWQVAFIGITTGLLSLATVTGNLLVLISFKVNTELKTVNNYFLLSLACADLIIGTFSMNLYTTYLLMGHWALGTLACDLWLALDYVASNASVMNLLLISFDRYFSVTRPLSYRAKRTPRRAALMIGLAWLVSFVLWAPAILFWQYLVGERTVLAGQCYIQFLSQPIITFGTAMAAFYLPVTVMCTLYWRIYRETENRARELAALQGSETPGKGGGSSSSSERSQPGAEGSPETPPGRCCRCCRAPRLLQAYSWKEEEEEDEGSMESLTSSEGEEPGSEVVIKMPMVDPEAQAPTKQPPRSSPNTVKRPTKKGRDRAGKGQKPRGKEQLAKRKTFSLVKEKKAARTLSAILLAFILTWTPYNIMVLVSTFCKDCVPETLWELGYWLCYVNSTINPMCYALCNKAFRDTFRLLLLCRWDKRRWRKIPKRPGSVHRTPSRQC
# TAAR1 antagonist – antagonists of human TAAR1; CHO RD-HGA16 TAAR1, Fluo-8 calcium fluorescence, antagonist; inhibition, % at 3 µM; 1.5% of 360,000 active; Q96RJ0; AID 624466;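 active means inhibition above a per-plate cutoff, the mean inhibition of test compounds on that plate plus 3 SD, cut at about 49% in these data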;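 further: 0% = DMSO plus EC80 beta-PEA response and 100% = DMSO alone without agonist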
#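 Test system: RD-HGA16 CHO cells with stable hTAAR1 and Gα16 / Probe or stimulus: EC80 β-phenethylamine stimulus / Times: seeding 17-24 h prior, 75-min 37 °C, 30-min RT dye loading / Detection: Fluo-8 calcium-sensitive fluorescence / Read-out basis: % inhibition scaled between DMSO and EC80 PEA controls / Repeats: singlicate, one well per test compound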
# M1 PAM – human CHRM1 positive allosteric modulation; CHO-K1 hM1, Fluo-8 calcium fluorescence, ACh EC20; 0% = ACh EC20, 100% = maximal ACh; P11229; activation, % at 3 µM; 0.088% of 360,000 active; in the data active means activation above about 19%, passing the limit was not always enough
# M1 ag – activates human CHRM1 receptor | 0.33% of 360,000 active | CHO-K1 hM1, Fluo-8 calcium fluorescence, agonist mode; 0% DMSO, 100% acetylcholine EC100 | activation, % at 3 µM | AID 588814 | P11229;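 active means activation above the run's mean compound activation plus 3 SD, cut at about 16% in these data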;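 further: peak over basal fluorescence ratio within a 140 s kinetic read after compound addition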
# Numbers without * were called inactive; · = no result shown. Hits are enriched below; roughly 3.4% of the tested compounds scored in any of these assays.
SMILES,TAAR1 agonist,CHRM1 antagonist,TAAR1 antagonist,M1 PAM,M1 ag
CCOC(=O)N1CCC(N2CCN(CCC(C)C)C(CCO)C2)CC1 (stereo unspecified),0,41*,-7,-21,-9
CC(C)(C)OC(=O)C[C@@H]1C/C=C\C[C@H](CC(=O)N(CCO)Cc2ccccc2)C(=O)NC[C@@H](c2ccccc2)OC1=O,7,9,12,1,-5
O=C(COC(=O)c1cc(-c2ccccc2)nc2ccccc12)Nc1ccc2c(c1)OCO2,1,10,24,-1,5
C=C1C(C(=O)Nc2ccc(OC)cc2)C1C(=O)Nc1ccc(OC)cc1 (stereo unspecified),-1,25*,-13,-4,-3
COc1cc(/C=N/NC(=O)c2cccc(NC(=O)c3ccccc3Cl)c2)ccc1O,15,12,53*,-20,-2
CC(C)(C)S(=O)N1Cc2cc(C(=O)NCc3ccc(Oc4ccccc4)cc3)nc(-c3cccc(-c4cc5ccccc5o4)c3)c2[C@@H]1CCO (stereo partly specified),·,-23,·,16,3
O=C(c1ccc(=O)oc1)N1CCN(C(c2ccccc2)c2ccccc2)CC1,12,77*,-14,-33,-12
Cc1ccc(C(=O)OCC(=O)Nc2ccc(N3CCOCC3)cc2)cc1,1,3,-12,-2,-2
CCCCCCCCCCCCCCCC[n+]1ccc(/C=N/O)cc1,22,31*,78*,-24,-12
CCC(=O)NC(=S)NNC(=O)c1ccc(OC)cc1,3,0,11,-1,-4
C=CCn1c(C)c(C(C)=O)c(N2CCN(c3ccccc3)CC2)nc1=S,0,89*,19,-22,-1
O=S1(=O)CC(N2CCCCC2)CN1Cc1cn(Cc2cccc(C(F)(F)F)c2)nn1 (stereo unspecified),0,·,5,·,·
CC1CCCCN1CCCNC(=O)C1CCN(c2nc3ccccc3o2)CC1 (stereo unspecified),0,78*,-4,-28,-10
O=C(NC(c1cccnc1)C(F)(F)F)c1cc(COc2ccc3c(c2)CCCC3)on1 (stereo unspecified),1,42*,-4,-9,2
CCCN1C(=O)/C(=C/c2ccc(N3CCOCC3)cc2)NC1=S,54*,26,43,-9,14
CCOC(=O)c1cc(C)n(CCCN2CCOCC2)c1C,3,35*,-15,-19,-7
CCCCN(CCCC)CCNC(=O)CN1C(=O)CSc2ccc(S(=O)(=O)N3CCOCC3)cc21,-1,87*,-19,-24,-6
O=C(COc1ccc(Cl)cc1)Nc1nc(-c2ccc(S(=O)(=O)N3CCOCC3)cc2)cs1,17,7,62*,-4,-2
NC(=O)COC(=O)c1c2c(nc3ccccc13)CCC2,0,-2,8,1,-4
Cc1ccc(C(C)C)c(OCCCN(C)Cc2ccccc2)c1,10,59*,-26,-26,-8
O=C(Nc1ccc(Br)cc1)NC1CCCCCCC1,0,30*,25,-14,3
CCCn1nnnc1NCc1ccc(N2CCCC2)cc1,0,58*,13,-27,-7
CC(C)(C(=O)N1CCC1(C)C(=O)NS(=O)(=O)c1ccccc1Cl)c1ccccc1 (stereo unspecified),0,-21,-13,6,-3
COc1ccc(CCNCc2ccc(OCc3ccccc3)cc2)cc1,44*,-3,-9,-1,-8
C/C(=N\NC(=O)c1nnn(-c2nonc2N)c1-c1ccc2c(c1)OCO2)c1ccc(F)cc1,12,-5,-12,5,3
SMILES,TAAR1 agonist,CHRM1 antagonist,TAAR1 antagonist,M1 PAM,M1 ag
O=C(NC(=S)Nc1ccc(CN2CCOCC2)cc1)c1ccc(-c2cccc(Cl)c2)o1,3,58*,46,-23,-6
Cc1noc(C(C)C)c1C(=O)Nc1ccc(-c2nnc3n2CCCCC3)cc1,0,33*,-19,-16,-9
CC(=O)Nc1sc(/C(C#N)=C\c2cccc(Cl)c2)nc1-c1ccc(C)cc1,33,13,52*,-7,0
COc1ccccc1OCC(=O)Nc1ccc(S(=O)(=O)N2CCCC2)cc1,1,-5,-2,-1,-10
CCN(c1cccc(C)c1)S(=O)(=O)c1ccc2c3c(cccc13)C(=O)N2,10,6,54*,0,-3
CN(C)CCCNC(=O)c1ccc(-c2cc3nc(NCc4cccnc4)n(C)c(=O)c3s2)cc1,1,-24,-8,14,1
O=C(Cc1cn(Cc2ccccc2)c2ccccc12)Nc1ccc(Nc2cccnc2)cc1,0,·,19,·,·
COC(=O)C1=C(C)NC(C)=C(C(=O)OCCN(C)Cc2ccccc2)C1c1cccc([N+](=O)[O-])c1 (stereo unspecified),-1,46,49*,-24,-6
CC(C)[N+]1(C)[C@@H]2CC[C@@H]1CC(OC(=O)C(CO)c1ccccc1)C2 (stereo partly specified),0,·,-12,·,·
O=C(CCNC(=O)c1ccc(Cl)cc1)Nc1ncccc1O,3,-21,-23,14,1
N#Cc1ccccc1CSc1ccc(-c2nc3ccccc3[nH]2)cn1,13,2,50*,-2,-3
CC(C)(C)c1csc(NC(=O)C2=COCCO2)n1,6,40*,-14,-15,-6
CCCCNC(=O)C[C@H]1C[C@@]2(C(=O)OC)C(=C[C@H](COCc3ccccc3)O[C@@H]2C)N(Cc2ccc3c(c2)OCO3)C1=O,0,·,-10,·,·
COc1ccccc1NC(=O)Nc1nc(CC(=O)Nc2ccc(OC)c(OC)c2)cs1,13,8,49*,6,9
COC[C@H]1CCCN1c1ccc2c(c1)O[C@H](COCc1ccccc1)CN([C@H](C)c1ccccc1)S2(=O)=O,0,·,-11,·,·
CC(C)C(=O)N1CCC1(C)C(=O)NCc1ccc(F)cc1Cl (stereo unspecified),0,-10,-7,4,-1
Cc1cccc(C)c1NC(=O)C(c1ccccc1)N1CCN(c2ccc(F)cc2)CC1 (stereo unspecified),7,-5,0,-1,-3
Cc1ccc2c(c1)[C@H]1[C@H](CO2)[C@H](c2ccccc2)[C@]2(C)C(=O)Nc3cc(Cl)ccc3C(=O)N12,·,-14,·,10,-4
COc1ccc(N2C(=O)c3[nH]nc(-c4ccccc4)c3C2c2ccc(F)cc2)cc1 (stereo unspecified),35,·,-22,·,·
OC(CCN1CCOCC1)(c1ccc(Cl)cc1)C1CCCCC1 (stereo unspecified),-1,82*,-4,-26,-8
Cc1nc2scc(-c3ccc(Cl)cc3)c2c(=O)n1N,1,-11,4,6,-6

# High-throughput results: PubChem, The Scripps Research Institute Molecular Screening Center
